Assay outcomes deposited in PubChem BioAssay by several laboratories.
Rows were chosen to be rich in hits. Some 4.1% of all compounds tested hit in one or more screens of this group.
KCC2 mod = KCC2 (human) Cl- transport modulation; AID 1456; B-score of Tl+ flux slope (higher = more flux/activation; lower = inhibition) at 10 µM; Q9H2X9; 190,000 tested, 2.2% active; KCC2 cells, thallium flux FluoZin-2 fluorescence;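 active means thallium flux slope and its plate-corrected score both differing from the plate sample mean at a set confidence after two filtering rounds, in either direction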;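 further: slope of fluorescence scaled to starting intensity during 10 to 20 s after thallium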
KCNQ1 block = blocks the human KCNQ1 potassium channel; AID 2642; CHO-K1 KCNQ1, FluxOR thallium flux fluorescence; stronger effect = higher value; B-score at 10 µM; P51787; 310,000 tested, 1.3% active;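 active means compounds whose thallium flux B-score, printed positive for inhibition, exceeds three library SD while starting fluorescence stays within three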;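 further: channel opened by potassium depolarization with thallium stimulus after 20 min compound exposure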
KCNK3 block = human KCNK3 channel inhibition, primary screen; O14649; AID 602410; B-score at 10 µM; CHO-KCNK3 thallium flux, FluxOR fluorescence; stronger effect = lower value; 340,000 tested, 0.84% active;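 active means B-score under library mean minus 4 SD, starting fluorescence ratio at most library mean plus 5 SD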;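 further: more negative B-score means stronger inhibition of thallium flux through KCNK3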
KCNQ1 act = potentiators or activators of human KCNQ1 potassium channel. CHO-K1 KCNQ1, thallium flux FluxOR fluorescence; stronger effect = higher value. B-score at 10 µM. 310,000 tested, 0.35% active;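 active means fluorescence ratio B-score, a plate-corrected score, at least three library SD, with initial intensity B-score within 5 SD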
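assay system = KCNQ1-transfected CHO-K1 cells | medium = assay buffer with matched DMSO | probe or stimulus = depolarizing K+/Tl+ stimulus, K2SO4 and Tl2SO4 each 12.5 mM in 5x stock | dosing = single dose | incubation = dye 90 min, compound 20 min, room temperature | detection = kinetic FluxOR fluorescence, 10 s baseline plus 110 s post-stimulus | evaluation = ratio B score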
hERG rescue = hERG (human) protection from proarrhythmic block; activation (rescue from dofetilide block), less the hit threshold, % at 10 µM; 310,000 tested, 0.51% active; CHO-hERG, FluxOR thallium flux, dofetilide IC70 present;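 active means activation above the mean of controls blocked by dofetilide plus 5 SD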;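 further: thallium influx through hERG after potassium depolarization seen as dye fluorescence rise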
KCNK9 inh = human KCNK9 channel inhibition | Q9NPC2 | HEK293 KCNK9, FluxOR thallium flux fluorescence; stronger effect = lower value | B-score at 10 µM | 310,000 tested, 1.2% active;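 active means ratio B-score over 3 SD below the library mean, with starting fluorescence within 5 SD of its mean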;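 further: negative B-score means less thallium flux so channel inhibition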
KCNK9 inh conf = human KCNK9 inhibitor confirmation; inhibition, % at 10 µM; 4,900 tested, 43% active; HEK293 KCNK9 cells, FluxOR thallium flux fluorescence; shares compounds with KCNK9 inh; AID 492992;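 active means thallium signal inhibited by more than 5 SD of the compound-free buffer control wells, on both duplicate plates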;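 further: 0% = assay buffer control wells without compound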
Kir2-1 spec = selectivity of KCNK9 modulators against mouse Kir2.1; shares compounds with KCNK9 inh; 4,900 tested, 4% active; inhibition, % at 10 µM; Kir2.1 cells, FluxOR thallium flux fluorescence;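 active means thallium signal drop more than 5 SD beyond the mean of the no-compound control wells, seen in both duplicate plates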;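 further: signal is fluorescence rise after thallium addition divided by baseline fluorescence; plate controls were assay buffer only for no effect and full block by chlorpromazine control for full effect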
HEK293 Tl ctr = second check of KCNK9 modulator effects in non-induced HEK293 cells. shares compounds with KCNK9 inh. FluxOR thallium flux. inhibition, % at 10 µM. 4,900 tested, 40% active. AID 492997;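 active means thallium signal drop beyond 5 SD of the untreated control mean, on both duplicate plates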;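 further: plate controls were buffer only IC0 wells for no effect and SID17386958 at its maximal inhibitory level for full effect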
Starred values were filed as active, the others as inactive; i = inactive; · = no result given.

SMILES	KCC2 mod	KCNQ1 block	KCNK3 block	KCNQ1 act	hERG rescue	KCNK9 inh	KCNK9 inh conf	Kir2-1 spec	HEK293 Tl ctr
COc1cc(COc2ccc3c(C)c(Cc4ccccc4)c(=O)oc3c2)cc(OC)c1OC	·	i	i	i	-13	i	i	i	i
O=C(Nc1cnc2ccccc2c1)c1cccc(-n2cnnn2)c1	-2.4	i	i	i	-13	i	·	·	·
CCOC(=O)CSc1nc2c(c(=O)n(C)c(=O)n2C)n1CCCc1ccccc1	-1.7	i	i	i	-8	i	·	·	·
O=C(c1ccc2c(=O)n(-c3ccccc3)c(=S)[nH]c2c1)N1CCCCC1	-1.4	i	i	i	-36	i	·	·	·
COc1cc(OC)c(OC)cc1CNCCSc1nnnn1C	0.27	i	i	i	-22	i	·	·	·
O=Cc1ccc(-c2cccc([N+](=O)[O-])c2)o1	-0.51	i	i	i	-6	i	·	·	·
COc1ccc(OC)c(NC(=O)c2cc(OC(C)=O)cc(C(=O)Nc3cc(OC)ccc3OC)c2)c1	·	i	i	i	-7	-9.5*	49%*	i	i
COc1ccc(Oc2ncc(CN3CCN(c4ccccc4)CC3)s2)cc1	-0.18	i	i	i	-3	i	i	i	i
CCCCCCC(C)NC(=S)Nc1cc(S(=O)(=O)N(C)C)ccc1C (stereo not drawn)	1.8	i	i	i	-8	i	·	·	·
Cc1ccccc1Nc1nnc(SCc2cc([N+](=O)[O-])cc3c2OCOC3)s1	-1.1	i	i	i	-8	-8.9*	i	i	i
O=C(CSc1ccc2ccccc2n1)c1ccc2c(c1)OCO2	·	i	i	i	-5	-8.3*	39%*	i	36%*
Cc1cccc(C(=O)N2CCCC(N3CCN(c4cccc(Cl)c4)CC3)C2)n1 (stereo not drawn)	·	i	i	i	-10	i	i	i	i
COc1ccc(N2CC(C)Cn3c2nc2c3c(=O)n(Cc3ccc(C)cc3)c(=O)n2C)c(OC)c1 (stereo not drawn)	-2.2	i	i	i	-15	i	i	i	i
O=C(CSc1ncnc2sc3c(c12)CCCC3)N1CCC(c2noc3ccc(F)cc23)CC1	0.71	i	i	i	-22	i	i	i	i
OCCC1CN(CC(c2ccccc2)c2ccccc2)CCN1C1CCCC1 (stereo not drawn)	0.71	i	i	i	-4	i	·	·	·
O=C1c2ccccc2C2(c3ccccc3)NCCCN12 (stereo not drawn)	0.029	i	i	i	-16	i	·	·	·
Cn1c(=O)c2c(SCC(=O)Nc3ccc4c(c3)OCCO4)nc(CC(C)(C)C)nc2n(C)c1=O	-1.2	i	i	i	-8	i	i	i	i
O=C(Nc1cccc(-c2cn3cccnc3n2)c1)c1ccco1	-0.96	i	i	i	-16	i	·	·	·
Cc1cccc(-c2nc(CSCC(=O)NCc3cccs3)c(C)o2)c1	-2.4	i	i	i	-15	i	i	i	i
O=S(=O)(c1ccc(NC(=S)NCc2ccc(F)cc2)cc1)N1CCOCC1	·	i	i	i	-12	i	·	·	·
COc1ccccc1Nc1ccc2c(O)cc(S(=O)(=O)O)cc2c1	·	·	i	·	·	·	·	·	·
CCn1nc(C)c(/C=N/NC(=O)c2ccc3c(c2)c(C)c(C)n3Cc2ccccc2)c1C	-0.83	i	i	i	-1	-15*	54%*	i	28%*
CCOCCOC(=O)Cn1cnc2scc(-c3ccc(C)cc3)c2c1=O	·	i	i	i	-5	i	i	i	i
Cc1nc(S/C(=C/c2ccc(-c3cc(Cl)ccc3C)o2)C(=O)O)n[nH]1	·	8*	i	i	-10	i	i	i	36%*
CCC(C)C(=O)Nc1nc(C)c(-c2csc(Nc3ccccc3OC)n2)s1 (stereo not drawn)	-2.4	i	i	i	-14	-9.2*	58%*	i	28%*
SMILES	KCC2 mod	KCNQ1 block	KCNK3 block	KCNQ1 act	hERG rescue	KCNK9 inh	KCNK9 inh conf	Kir2-1 spec	HEK293 Tl ctr
Cn1c(SCC(=O)N2c3ccccc3Sc3ccc(Cl)cc32)nnc1-c1ccco1	-0.74	·	i	·	·	·	·	·	·
COc1ccccc1OCc1nc(C#N)c(NCc2ccco2)o1	-1	i	i	i	-11	i	·	·	·
CNC(=O)c1c2c(nc3ccc(Br)cc13)CCCC2	-0.54	i	i	i	-8	i	·	·	·
COc1ccc(-n2c(-c3ccc(Cl)cc3)c[n+]3c2CCCCC3)cc1	0.48	i	i	i	-20	i	·	·	·
CC1(c2ccc(Cl)c(Cl)c2)NC(=S)N2C1NC(=S)N2c1ccccc1 (stereo not drawn)	-2.4	i	i	i	-13	i	·	·	·
CCOC(=O)c1c(-c2cccs2)csc1NC(=O)COC(=O)c1c(C)noc1C	·	i	-8.9*	i	-17	i	i	i	i
CN(CC(=O)NC(=O)NCc1ccccc1)Cc1cccc(Cl)c1Cl	-1.5	i	i	i	0	i	i	i	22%*
Cn1c(CNc2ccc(Cl)cc2)nc2ccccc21	·	i	i	i	-10	i	·	·	·
Cc1ccc(CNS(=O)(=O)c2c(C)[nH]c(C)c2C(=O)N2CCCCC2)o1	·	i	i	i	-11	i	·	·	·
CC1CCc2c(sc(NC(=O)c3ccc(Cn4cc([N+](=O)[O-])cn4)o3)c2C#N)C1 (stereo not drawn)	·	i	i	i	-10	-16*	46%*	i	30%*
Cc1c(Cl)cccc1NC(=S)NCCc1ccccn1	-0.24	i	i	i	-4	i	·	·	·
CCOCCCNC(=S)NCCNc1nc2ccc(C)cc2cc1C#N	0.023	i	i	i	-8	-8.3*	i	i	i
CCOc1cc(C(C(=O)NCC2CCCO2)N(C(=O)Cn2nnc3ccccc32)c2ccccc2C)ccc1O (stereo not drawn)	·	i	i	i	-5	i	·	·	·
